Measurements published in paper PMC7126014 (Fitoterapia, 2010).
pIC50: −log10 of the molar value.

What was measured:
[1] = system: MA104 cells; assay: Cytotoxicity by microscopical cell morphology evaluation; assay type: cell-based; conditions: mean of three independent experiments
Outline: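 Toxicity to MA104 cells was scored by microscopic assessment of cell morphology. Cells were grown in 199 medium with 10% fetal bovine serum and antibiotics at 37 °C in humidified 5% CO2. Test compound was dissolved in 1% DMSO in 199 medium and filtered at 0.22 μm. CC50 was estimated by linear regression of concentration–effect curves, as the mean of three independent experiments.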

[2] = system: human rotavirus (Wa-1 strain); assay: Antirotavirus activity by cytopathic effect; assay type: cell-based; conditions: for antiviral (antirotavirus) activity in words: non-cytotoxic concentrations; for pIC50: human rotavirus, NA = no antiviral activity
Outline: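 MA104 cells grown in 199 medium with 10% fetal bovine serum, penicillin G, streptomycin and amphotericin B at 37 °C, 5% CO2, were infected with human rotavirus Wa-1, which had been propagated in MA104 cells with trypsin (5 μg/ml) and titred as TCID50/ml. Test compound was dissolved in 1% DMSO in 199 medium and filter-sterilised. Read-out was cytopathic-effect inhibition. IC50 came from linear regression of concentration–effect curves, as the mean of three independent experiments.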

| Compound | CC50 ([1]; flavonols (Table 1)) [µM] | antiviral (antirotavirus) activity in words [2] | CC50 ([1]; flavones (Table 2)) [µM] | pIC50 ([2]; flavones (Table 2)) | pIC50 ([2]; flavonols (Table 1)) |
| --- | --- | --- | --- | --- | --- |
| COc1ccc(-c2oc3ccccc3c(=O)c2O)cc1 [compound 7] | 29.1 | antiviral action was not observed |  |  |  |
| COc1ccc(-c2cc(=O)c3c(O)c(OC)c(OC)c(OC)c3o2)cc1 [compound 51] |  |  | 43.6 | 5.14 |  |
| O=c1c(O)c(-c2ccc(O)c(O)c2)oc2ccccc12 [compound 4] | 57.7 |  |  |  | 4.84 |
| CCCCOc1ccccc1-c1oc2ccccc2c(=O)c1O [compound 23] | 302 |  |  |  | 4.12 |
| COc1ccc(-c2oc3c(OC)c(OC)c(OC)c(OC)c3c(=O)c2OC)cc1OC [compound 57] |  | weak antirotavirus activity | 36.1 | 4.74 |  |
| COc1ccc(-c2cc(=O)c3c(OC)c(OC)c(OC)c(OC)c3o2)cc1OC [compound 55] |  | antiviral effect was not shown | 38.8 |  |  |
| C[C@@H]1O[C@@H](Oc2c(-c3ccc(O)c(O)c3)oc3cc(O)cc(O)c3c2=O)[C@H](O)[C@H](O)[C@H]1O [compound 44] |  | did not provide antiviral activity | 69.6 |  |  |
| COc1c(-c2ccc(O)c(O)c2)oc2cc(O)cc(O)c2c1=O [compound 43] |  | conferred an antiviral activity | 49.3 | 4.91 |  |
| O=c1c(O)c(-c2ccccc2)oc2cc(O)ccc12 [compound 27] | 61.4 |  |  |  | 4.80 |
| CCOc1ccccc1-c1oc2ccccc2c(=O)c1O [compound 15] | 111 |  |  |  |  |
| CCCCOc1ccc2c(=O)c(O)c(-c3ccccc3)oc2c1 [compound 38] | 50.3 | Antiviral activity was provided |  |  | 5.08 |
| COc1ccc(-c2oc3cccc(OC)c3c(=O)c2O)cc1 [compound 31] | 26.2 |  |  |  | 5.33 |
| COc1ccc(-c2cc(=O)c3c(O)cc(OC)cc3o2)cc1 [compound 50] |  |  | 52.4 | 4.88 |  |
| CCOc1cccc(-c2oc3ccccc3c(=O)c2O)c1 [compound 14] | 111 |  |  |  |  |
| COc1ccc(-c2oc3cc(OC)ccc3c(=O)c2O)cc1 [compound 33] | 26.2 |  |  |  | 5.20 |
| O=c1c(O)c(-c2cccc(O)c2)oc2ccccc12 [compound 2] | 61.4 |  |  |  | 4.56 |
| COc1ccccc1-c1oc2ccccc2c(=O)c1O [compound 8] | 44.7 | antiviral action was not observed |  |  |  |
| O=c1c(O)c(-c2ccccc2OCc2ccccc2)oc2ccccc12 [compound 19] | 45.3 | considerable antirotavirus action |  |  | 5.12 |
| COc1ccc(-c2cc(=O)c3cc(OCc4ccccc4)ccc3o2)cc1 [compound 48] |  | antiviral activity was not shown | 21.8 |  |  |
| O=c1c(O)c(-c2ccccc2O)oc2ccccc12 [compound 1] | 61.4 | did not grant antiviral activity |  |  |  |
| O=c1c(O)c(-c2ccc(O)cc2)oc2ccccc12 [compound 3] | 61.4 | did not grant antiviral activity |  |  |  |
| CCc1ccc(-c2oc3ccccc3c(=O)c2O)cc1 [compound 21] | 14.7 | Antiviral activity was provided |  |  | 5.44 |
| COc1cc(-c2oc3c(OC)c(OC)cc(O)c3c(=O)c2OC)ccc1O [compound 59] |  |  | 41.7 | 5.16 |  |
| CCOc1ccc(OCC)c(-c2oc3ccccc3c(=O)c2O)c1 [compound 17] | 23.9 |  |  |  | 4.92 |
| COc1ccc(-c2oc3cc(OC)ccc3c(=O)c2O)c(OC)c1 [compound 34] | 47.4 |  |  |  | 4.93 |
| O=c1c(O)c(-c2ccc(OCc3ccccc3)cc2)oc2ccccc12 [compound 13] | 22.7 | considerable antirotavirus action |  |  | 5.42 |
| CCOc1ccc(-c2oc3ccccc3c(=O)c2O)c(OCC)c1 [compound 16] | 47.8 |  |  |  |  |

| Compound | CC50 ([1]; flavonols (Table 1)) [µM] | antiviral (antirotavirus) activity in words [2] | CC50 ([1]; flavones (Table 2)) [µM] | pIC50 ([2]; flavones (Table 2)) | pIC50 ([2]; flavonols (Table 1)) |
| --- | --- | --- | --- | --- | --- |
| COc1ccc(-c2oc3ccccc3c(=O)c2O)c(OC)c1OC [compound 12] | 23.8 |  |  |  | 5.22 |
| CCOc1ccc(-c2oc3ccccc3c(=O)c2O)cc1OCC [compound 18] | 47.8 | promising antiviral activity |  |  | 5.10 |
| COc1ccc(-c2oc3ccccc3c(=O)c2O)cc1OC [compound 10] | 52.3 |  |  |  | 4.88 |
| O=c1c(OS(=O)(=O)O)c(-c2ccc(O)c(O)c2)oc2cc(O)cc(O)c12 [compound 47] |  | conferred an antiviral activity | 40.9 | 4.99 |  |
| O=c1c(O)c(-c2ccc(OCc3ccccc3)cc2)oc2cc(OCc3ccccc3)ccc12 [compound 39] | 69.3 | Antiviral activity was provided |  |  | 4.76 |
| COc1ccc(-c2cc(=O)c3c(OC)c(OC)c(OC)cc3o2)cc1OC [compound 54] |  |  | 41.9 | 5.16 |  |
| quercetrin [compound 46] |  | did not provide antiviral activity | 27.2 |  |  |
| COc1ccc2c(=O)c(O)c(-c3ccccc3)oc2c1 [compound 30] | 29.1 |  |  |  |  |
| O=c1c(O)c(-c2ccc(O)c(O)c2)oc2cc(O)cc(O)c12 [compound 28] | 103 | antiviral activity was not observed |  |  |  |
| CCCCOc1ccc(-c2oc3ccccc3c(=O)c2O)cc1OCCCC [compound 25] | 40.8 | higher activity |  |  | 5.17 |
| CCOc1ccc2c(=O)c(O)c(-c3ccccc3)oc2c1 [compound 35] | 111 |  |  |  |  |
| COc1ccc(-c2cc(=O)c3c(OC)c(OC)c(OC)c(OC)c3o2)cc1 [compound 49] |  |  | 168 | 4.55 |  |
| COc1c(OC)c(O)c2c(=O)cc(-c3ccc(O)cc3)oc2c1OC [compound 40] |  |  | 22.7 | 5.12 |  |
| O=c1c(O)c(-c2cc(O)c(O)c(O)c2)oc2ccccc12 [compound 6] | 27.2 |  |  |  | 4.74 |
| CCOc1ccc(-c2oc3cc(OCC)ccc3c(=O)c2O)cc1 [compound 36] | 47.8 | antiviral activity was detected |  |  | 4.92 |
| COc1cc(-c2oc3ccccc3c(=O)c2O)cc(OC)c1OC [compound 11] | 47.5 |  |  |  | 4.93 |
| COc1ccc(-c2oc3c(OC)c(OC)c(OC)c(O)c3c(=O)c2OC)cc1O [compound 60] |  |  | 77.2 | 4.11 |  |
| COc1ccc2oc(-c3ccccc3)c(O)c(=O)c2c1 [compound 29] | 29.1 |  |  |  |  |
| COc1ccc(-c2oc3ccc(OC)cc3c(=O)c2O)cc1 [compound 32] | 105 |  |  |  | 4.76 |
| CCOc1cccc(-c2oc3cc(OCC)ccc3c(=O)c2O)c1 [compound 37] | 47.8 | antiviral activity was detected |  |  | 5.10 |
| CCCCOc1ccc(-c2oc3ccccc3c(=O)c2O)cc1 [compound 24] | 201 |  |  |  | 4.39 |
| CCCCOc1cccc(-c2oc3ccccc3c(=O)c2O)c1 [compound 22] | 25.1 |  |  |  | 5.21 |
| COc1ccc(-c2cc(=O)c3c(O)c(OC)c(OC)cc3o2)cc1 [compound 52] |  |  | 23.8 | 4.81 |  |
| COc1ccc(-c2oc3ccccc3c(=O)c2O)c(OC)c1 [compound 9] | 52.3 |  |  |  | 4.58 |
| O=c1c(O)c(-c2cc(O)ccc2O)oc2ccccc12 [compound 5] | 57.7 | did not grant antiviral activity |  |  |  |
| CCCCOc1ccc(-c2oc3ccccc3c(=O)c2O)c(OCCCC)c1 [compound 26] | 40.8 |  |  |  | 4.99 |
